# Rows were chosen to be rich in hits. Some 2.9% of all compounds tested hit in one or more screens of this group.
# KLK7 zymogen act = proKLK7 zymogen activators, primary screen, biochemical, fluorescence intensity; Kallikrein-7 (Homo sapiens), P49862; purified proKLK7, EDANS-DABCYL substrate fluorescence; 100% is mature enzyme control, 0% vehicle; activation, % at 7 µM; 370,000 tested, 0.9% active;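 active = activation above the mean of all tested compounds plus 3 SD, computed per campaign excluding outliers beyond control limits, cut at about 13% in these data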
# Tn6 DDE FP = inhibitors of Tn6 peptide binding to fibrin DD(E), primary screen, biochemical, fluorescence polarization, human fibrin, Tn6 probe | Fibrin DD(E) TRITC-Tn6 fluorescence polarization displacement | inhibition, % at 8.3 µM | 370,000 tested, 0.21% active;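 active = inhibition above a per-campaign cutoff: mean of compounds within control limits plus 3 SD, cut at about 15% in these data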;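 note: 0% = median of all compound wells on the plate and 100% = blocking peptide control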
# Target sequence (P02675 whole entry, looked up): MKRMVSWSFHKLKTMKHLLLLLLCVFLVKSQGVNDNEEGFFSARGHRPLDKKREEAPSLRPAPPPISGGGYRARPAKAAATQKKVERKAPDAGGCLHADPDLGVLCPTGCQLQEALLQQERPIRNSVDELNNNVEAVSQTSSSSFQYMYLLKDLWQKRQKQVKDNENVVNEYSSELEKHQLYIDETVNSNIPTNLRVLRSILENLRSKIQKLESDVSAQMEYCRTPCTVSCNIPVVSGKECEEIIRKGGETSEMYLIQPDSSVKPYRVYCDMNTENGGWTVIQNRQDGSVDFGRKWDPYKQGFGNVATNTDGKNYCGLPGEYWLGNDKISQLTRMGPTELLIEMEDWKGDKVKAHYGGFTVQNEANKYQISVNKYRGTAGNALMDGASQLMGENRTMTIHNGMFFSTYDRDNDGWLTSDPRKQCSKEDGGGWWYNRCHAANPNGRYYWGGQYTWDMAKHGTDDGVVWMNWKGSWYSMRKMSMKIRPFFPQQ
# Tn7 DDE FP = inhibitors of Tn7 peptide binding to fibrin DD(E), primary screen, biochemical, fluorescence polarization, human fibrin, Tn7 probe. Fibrinogen beta chain (Homo sapiens), P02675. FP displacement of FITC-Tn7 peptide from fibrin DD(E); 0% = median of compound wells per plate. AID 720508, 2013. 370,000 tested, 0.13% active. inhibition, % at 8.3 µM;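 active = inhibition above the mean of compounds falling within the control limits plus 3 SD of them, cut at about 14% in these data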;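 note: 0% = plate median of compound wells and 100% = 10 µM Aha-Tn7 peptide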
#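 Assay system: Fibrin-DD(E) protein isolated from polymerized human fibrin clots; read-out basis: percent inhibition; medium: Tris/NaCl/CaCl2 buffer, pH 7.8; signal: FP measurement; incubation: 10 min plus 3 h, room temperature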
# NRP1-CendR mod = modulators of CendR peptide binding to NRP-1, primary screen, biochemical, fluorescence polarization, uHTS; inhibition, % at 25 µM; FAM-RPARPAR peptide binding to NRP-1; 360,000 tested, 0.85% active; AID 602438, 2012;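 active = inhibition or corrected inhibition above about 18%, plus a signal ratio from 0.5 to 1.5, limit read from the data, passing the limit was not always enough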
# CRFBP-R2 agonist = agonists of CRF-BP/CRF-R2 complex, primary screen, cell-based, HEK293, calcium dye fluorescence, uHTS. CRF-binding protein / CRF receptor 2 complex (human). activation, % at 13.2 µM. calcium dye fluorescence (FLIPR); percent of saturating CRF peptide response. AID 588473, 2011. 350,000 tested, 0.46% active;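 active = activation of at least 50%, plus an integration ratio under a set limit after plate pattern correction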;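 note: plate controls were neutral control wells without compound for no effect and CRF at EC100 for full effect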
# CRFR2-BP antag = antagonists of CRF-BP/CRF-R2 complex, primary screen, cell-based, HEK293, calcium dye fluorescence, uHTS. CRF-induced calcium fluorescence. inhibition, % at 11.8 µM. 350,000 tested, 0.59% active;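 active = inhibition of the ligand-induced calcium signal above about 50% at the single tested concentration, limit read from the data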
# proKLK7 act conf = proKLK7 zymogen activators, confirmation, biochemical, fluorescence intensity, triplicate; shares compounds with KLK7 zymogen act; purified proKLK7, EDANS-DABCYL substrate fluorescence; scaled: vehicle 0, mature enzyme 100; activation, % at 7 µM; 3,200 tested, 68% active; AID 686949, 2013;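 active = activation, as change over the incubation, above the mean of all tested compounds plus 3 SD, cut at about 13% in these data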
# EDANS interfere = EDANS-DABCYL substrate optical interference, artefact control for kallikrein-7 zymogen activator project, biochemical, fluorescence intensity, high throughput; activation, % at 7 µM; AID 686952, 2013; shares compounds with KLK7 zymogen act; no enzyme, 4 h; solvent 0%, active enzyme control 100%; 3,200 tested, 80% active;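 active = activation above the all-compound mean plus 3 SD, ignoring values outside control-based bounds, cut at about 4.8% in these data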;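 note: value is the 4 h activation minus the activation read at time zero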
# K7 EDANS ctr = EDANS fluorescence interference in dose response, no enzyme; shares compounds with KLK7 zymogen act; EDANS-DABCYL peptide fluorescence interference; EC50, µM; 250 tested, 20% active; AID 720493;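 active = compounds that raise the fluorescence signal in this interference counterscreen, with EC50 at or below 10 µM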;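 note: intact quenched peptide substrate alone read at 355 nm excitation and 520 nm emission; signal is fluorescence gain from T0 to T4 after four hours at room temperature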
# Numbers without * were called inactive; i = inactive; nt = no result shown.
SMILES,KLK7 zymogen act,Tn6 DDE FP,Tn7 DDE FP,NRP1-CendR mod,CRFBP-R2 agonist,CRFR2-BP antag,proKLK7 act conf,EDANS interfere,others
N=c1oc2cc(O)ccc2cc1C(=O)Nc1nc2ccccc2s1,55*,2,0,-93,40,-14,67*,73*,
COc1cc(/C=C/C(=O)c2ccc(O)cc2)ccc1OCC#N,16*,-7,-9,-9,-6,-10,3,4.2*,
Nc1nc2ccc(Cl)cc2cc1C(=O)NC1CC1,16*,6,4,-8,nt,nt,12,8.8*,
C#CCNC(=O)C[C@H]1C[C@@]2(C(=O)OC)C(=C[C@H](C3CCCC3)O[C@@H]2C)N(CCc2ccc(OC)c(OC)c2)C1=O,0,-2,-6,nt,nt,nt,nt,nt,
C=CCCC(=O)N1C[C@H]2CCN(C)[C@H]2C[C@H]1c1ccccc1Br,1,2,2,nt,nt,nt,nt,nt,
CCN(C(=O)[C@@H](C1CC1)[C@@H](O)c1ccc(Cl)cc1)c1ccccc1,0,0,1,nt,nt,nt,nt,nt,
CCC[C@H]1[C@@H](NC(=O)C2CCOC2)CC[C@@]23CCCN2C(=O)CCC[C@@H]13 (stereo partly drawn),nt,1,-1,nt,nt,nt,nt,nt,
COc1cccc(-c2cnc3cccnn23)c1,46*,-7,-9,-5,nt,nt,39*,45*,
O=S(=O)(NC1=NCCCCC1)c1ccc(Cl)cc1,-1,0,5,6,-2,-8,nt,nt,
CNC(=O)c1ccc(-c2ccc(OC)cc2)s1,50*,2,2,-9,-1,32,56*,66*,
C=CCN1[C@@H](Cc2ccccc2)COc2cccc(F)c2S1(=O)=O,0,0,-4,nt,nt,nt,nt,nt,
CCOC(=O)NN1C(=O)c2ccccc2NC1c1ccccc1 (stereo not drawn),20*,-4,4,-5,2,6,21*,24*,
CCCCNC(=O)OC1CCC12CCC(c1ccccc1)CC2 (stereo not drawn),0,3,4,nt,nt,nt,nt,nt,
CCN1c2ccccc2-c2nc3ccccc3n2C1c1ccco1 (stereo not drawn),27*,-3,4,-8,-5,4,-9,-13,
C=CCOC(=O)N[C@@H](c1cccc(OC)c1)[C@@H](C)/C=C/CC(=O)O,0,1,3,nt,nt,nt,nt,nt,
O=C(Nc1c(-c2ccccc2)nc2ncccn12)c1ccccc1,13*,7,7,nt,nt,nt,60*,14*,K7 EDANS ctr=i
O=S(=O)(c1ccc(-c2cn3ccccc3n2)cc1)N1CCOCC1,16*,1,-5,-7,3,16,19*,16*,K7 EDANS ctr=>70
Cc1ccc(S(=O)(=O)c2c(N)n(NC(=O)c3ccco3)c3nc4ccccc4nc23)cc1,46*,-8,2,-18,0,-16,4,6.0*,
CCOc1ccc(S(=O)(=O)Nc2ccc(C(=O)N3CCCC3)cc2)cc1,0,-1,3,-11,-1,-2,nt,nt,
Cc1cccc(N2CCN(S(=O)(=O)c3ccc4c(c3)C(C)(C)C(=O)N4C)CC2)c1C,1,2,-10,-1,2,31,nt,nt,
Cc1cccn2c(=O)c(C=O)c(Cl)nc12,92*,2,1,-88,2,5,16*,19*,
O=C(O)C1CC=CCC1C(=O)N1CCN(c2nc(-c3ccccc3)c3ccccc3n2)CC1 (stereo not drawn),80*,-3,-4,10,-1,-42,2,-2,
C[C@H](O)[C@@H]1C(=O)N2CCc3c([nH]c4c(-c5ccccc5)cccc34)[C@@H]2C[C@@H]1N(C)C(=O)c1cc(Cl)cc(Cl)c1,-1,-9,2,nt,nt,nt,nt,nt,
COCCCNC(=O)C[C@H]1C[C@H](C(=O)N2CCCCC2)[C@@]2(CCc3ccccc3)c3[nH]c4cc(-c5ccco5)ccc4c3CCN2C1=O,22*,1,7,-68,0,14,-27,-27,
COc1ccc(Br)cc1C=NNS(=O)(=O)c1ccc(C)cc1,0,-2,-3,-1,-1,8,nt,nt,
SMILES,KLK7 zymogen act,Tn6 DDE FP,Tn7 DDE FP,NRP1-CendR mod,CRFBP-R2 agonist,CRFR2-BP antag,proKLK7 act conf,EDANS interfere,others
Nn1c(SCC(=O)Nc2ccc(OCc3ccccc3)cc2)nnc1-c1cc(-c2ccc(F)cc2)n[nH]1,0,3,-2,nt,nt,nt,nt,nt,
Cc1cccc(-n2c(SCC(=O)N3CCCC3)nc3n[nH]c(C)c3c2=N)c1,30*,3,-1,3,-7,-14,70*,43*,K7 EDANS ctr=i
CCc1c(C)c(C#N)c2nc3ccccc3n2c1NCC1CCCO1 (stereo not drawn),2,-4,0,2,-2,-1,nt,nt,
CCN(CC)CCN1C2=C(C(=O)CC(C)(C)C2)C(c2cccc(F)c2)C2=C1CC(C)(C)CC2=O,16*,8,10,-2,-2,-1,-6,-3,
Nc1nc2cc3c(cc2cc1C(=O)NCc1cccnc1)OCO3,18*,1,3,nt,nt,nt,30*,36*,
O=C(C(=O)N1CCN(S(=O)(=O)c2cccc3ccccc23)CC1)c1cccc(C(F)(F)F)c1,1,1,-7,nt,nt,nt,nt,nt,
COc1ccccc1NC(=O)c1cc2ccc(O)cc2o/c1=N\O,-1,-7,5,-14,2,-14,nt,nt,

# Screening results from PubChem.
